Consider 4 molecules from ChEMBL document CHEMBL1123247, “Nucleoside conjugates. 7. Synthesis and antitumor activity of 1-beta-D-arabinofuranosylcytosine conjugates of ether lipids” (J Med Chem, 1986).

Assay [1] deals with L1210. The assay can be described thus: Antitumor activity against ip implanted L1210 leukemia in mice expressed as active dose range (1-5qd treatment schedule) required to produce increase in life span by >25% was determined; Range is 10-80. Format: functional, Mus musculus. The gist of the method: (§1)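 DBA/2J mice, groups of 6 (23-28 g), were inoculated ip with 1 × 10^6 L1210 cells on day 0. Dosing was ip from 24 h, in 0.9% NaCl with 0.5% Tween-80 (sonicated solution or suspension). Mice were observed daily until death or day 45. Median survival T/C followed NCI protocols, and ILS = (T/C − 1) × 100. Active range means doses giving ILS ≥25%; optimal dose means greatest ILS.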

Assay [2] relates to P388. The assay can be described thus: Antitumor activity was determined against the ip implanted P388 leukemia in mice by range in survival days at 60 mg/kg (1-5qd treatment schedule) dosage; Range is 35->45. The following applies: route intraperitoneal. Format: functional, Mus musculus.
Assay [3] concerns L1210. The assay can be described thus: Antitumor activity against the ic implanted L1210 lymphoid leukemia in mice (1,5,9qd treatment schedule) required to produce greatest increase in life span was determined. Format: functional, Mus musculus. The gist of the method: (§2)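 DBA/2J mice, groups of 6 (26-32 g), got 1 × 10^5 L1210 cells ic on day 0. Dosing was ip starting 24 h later, as a sonicated solution or suspension in 0.9% NaCl with 0.5% Tween-80, over a wide dose range. Mice were followed daily until death. Median survival T/C was taken from survivors per NCI protocols, and ILS = (T/C − 1) × 100. Active range means doses giving ILS ≥25%; optimal dose means greatest ILS.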

Assay [4] relates to L1210. As to the kind of experiment: Antitumor activity was determined against the ic implanted L1210 lymphoid leukemia in mice by median survival time at 133 mg/kg (1,5,9qd treatment schedule) dosage; 20.0/8.0.
The test system of assay [5] is L1210. The assay can be described thus: Antitumor activity was determined against the ic implanted L1210 lymphoid leukemia in mice by range in survival days at 300 mg/kg (1 qd treatment schedule) dosage; Range is 19-23. The format is functional, Mus musculus.
In assay [6] the test system is L1210. As to the kind of experiment: Antitumor activity against ip implanted L1210 leukemia in mice expressed as active dose range (1 qd treatment schedule) required to produce increase in life span by >25% was determined; Range is 50-400. Format: functional, Mus musculus. The gist of the method: as §1
Assay [7] concerns L1210. As to the kind of experiment: Antitumor activity against the ic implanted L1210 lymphoid leukemia in mice expressed as optimal dose (1 qd treatment schedule) required to produce greatest increase in life span was determined.
For assay [8], the system named is L1210. The assay can be described thus: Antitumor activity against the ic implanted L1210 lymphoid leukemia in mice expressed as optimal dose (1, 5, 9qd treatment schedule) required to produce greatest increase in life span was determined. The format is functional, Mus musculus. The gist of the method: as §2
The subject of assay [9] is P388. The assay can be described thus: Antitumor activity was determined against the ip implanted P388 leukemia in mice by change in […] at 133 mg/kg (treatment of 1qd schedule) dosage. Format: functional, Mus musculus. The conditions noted are these: dose 300 mg/kg; route intraperitoneal; in the assay text read “300 mg/kg” for “133 mg/kg”. The gist of the method:
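P388 leukemia, 1×10^6 cells implanted ip on day 0 into DBA/2J mice, groups of 6 (wt 23-33 g). Dosing ip started 24 h post-inoculation, vehicle 0.9% NaCl containing 0.5% Tween-80. Animals were observed daily until death or 45 days. Outputs were weight change, median survival T/C from survivors per NCI protocols, and %ILS = (T/C − 1) × 100.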

Assay [10] relates to L1210. As to the kind of experiment: Antitumor activity against ic implanted L1210 lymphoid leukemia in mice expressed as active dose range (1-5qd treatment schedule) required to produce increase in life span by >25% was determined; Range is 40-100. Format: functional, Mus musculus. The gist of the method: as §2
For assay [11], the system named is L1210. As to the kind of experiment: Antitumor activity was determined against the ip implanted L1210 leukemia in mice by median survival time at 100 mg/kg (treatment of 1-5qd schedule) dosage; 23.0/7.0. The following applies: route intraperitoneal.
In assay [12] the test system is L1210. The assay can be described thus: Antitumor activity was determined against the ip implanted L1210 leukemia in mice by percent median survival rate (treated/control) at 400 mg/kg (treatment of 1qd schedule) dosage; 25.0/7.0. The format is functional, Mus musculus. The following applies: route intraperitoneal. An outline of the steps:
(§3)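 DBA/2J mice, 23-28 g, in groups of 6, were inoculated ip with 1×10^6 L1210 cells on day 0. Dosing was ip starting 24 h later on the stated daily schedules. Conjugates were given as sonicated solutions and reference prodrugs as suspensions in 0.9% NaCl with 0.5% Tween-80. Mice were observed daily until death or 45 days. Median survival T/C was calculated from survivors per NCI protocols.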

The subject of assay [13] is L1210. As to the kind of experiment: Antitumor activity against ic implanted L1210 lymphoid leukemia in mice expressed as active dose range (1-9qd treatment schedule) required to produce increase in life span by >25% was determined; Range is 100-300. Format: functional, Mus musculus. An outline of the steps: as §2
Assay [14] relates to L1210. The assay can be described thus: Antitumor activity against ic implanted L1210 lymphoid leukemia in mice expressed as active dose range (1-5qd treatment schedule) required to produce increase in life span by >25% was determined; Range is 50-300. The format is functional, Mus musculus. An outline of the steps:
as §2

The subject of assay [15] is HL-60. As to the kind of experiment: Compound was tested for the inhibition of human HL60 Leukemia. Format: functional, cell-based. The gist of the method: (§4)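 Human leukemia and solid tumor cells in culture were exposed to compound for 48 h. Viability was scored by trypan blue dye exclusion. IC50 (50% inhibition) was estimated from response curves of three separate experiments.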

Assay [16] has as its system L1210. As to the kind of experiment: Antitumor activity was determined against the ic implanted L1210 lymphoid leukemia in mice by median survival time at 100 mg/kg (treatment of 1-9qd schedule) dosage; 14/7.0.
The test system of assay [17] is CML/BC. As to the kind of experiment: Compound was tested for the inhibition of CML/BC(chronic myeloid leukemia, blast crisis). The conditions noted are these: Homo sapiens. Format: functional, cell-based. An outline of the steps:
as §4

Assay [18] deals with AMML. The assay can be described thus: Compound was tested for the inhibition of AMML (acute myelomonocytic leukemia). Format: functional, cell-based. The following applies: Homo sapiens. The gist of the method:
as §4

Assay [19] relates to L1210. The assay can be described thus: Antitumor activity was determined against the ip implanted L1210 leukemia in mice by range in survival days at 200 mg/kg (treatment of 1-5qd schedule) dosage; Range is 15-17. The following applies: route intraperitoneal. The format is functional, Mus musculus. The gist of the method: as §3
Assay [20] relates to L1210. As to the kind of experiment: Antitumor activity was determined against the ic implanted L1210 lymphoid leukemia in mice by change in […] at 300 mg/kg (treatment of 1-5qd schedule) dosage. Format: functional, Mus musculus. An outline of the steps:
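DBA/2J mice, 6 per group (wt 26-32 g), inoculated ic with 1×10^5 L1210 cells on day 0. Dosing ip began 24 h after inoculation, with a sonicated solution or suspension in 0.9% NaCl containing 0.5% Tween-80, given over a range of doses. Animals were followed daily until death. Body weight change, median survival T/C, and %ILS = (T/C − 1) × 100 were computed from survivors per NCI protocols.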

For assay [21], the system named is P388. The assay can be described thus: Antitumor activity was determined against the ip implanted P388 leukemia in mice by range in survival days at 500 mg/kg (treatment of 1qd schedule) dosage; Range is 14-15. The format is functional, Mus musculus. The following applies: route intraperitoneal.

The structures appear in SMILES notation.

As for `CCCCCCCCCCCCCCCC(=O)OC[C@H](COP(=O)(O)OP(=O)(O)OC[C@H]1O[C@@H](n2ccc(N)nc2=O)[C@@H](O)[C@@H]1O)OC(=O)CCCCCCCCCCCCCCC`, the Active dose range was 10 mg/kg/day in assay [1] and 50 mg/kg/day in assay [6]. For the same molecule, the Range in assay [2] came out at 35; in assay [5] it was 19. Moreover, the Optimal dose in [3] worked out at 133 mg. Moreover, in [4], the median survival time was found to be 20 days.
Turning to `CCCCCCCCCCCCCCCCOCC(COP(=O)(O)OP(=O)(O)OC[C@H]1O[C@@H](n2ccc(N)nc2=O)[C@@H](O)[C@@H]1O)OC(=O)CCCCCCCCCCCCCCC` (mixture of isomers), the Optimal dose in [7] was determined as 500 mg; in [8], 167 mg. The Weight change in [9] is recorded as -1.51 g mouse-1. In addition, the Active dose range in assay [10] amounted to 40 mg/kg/day.
Consider `CCCCCCCCCCCCCCCCCCOCC(COP(=O)(O)OP(=O)(O)OC[C@H]1O[C@@H](n2ccc(N)nc2=O)[C@@H](O)[C@@H]1O)OC(=O)CCCCCCCCCCCCCCC` (mixture of isomers), for which the median survival time in assay [11] is 23 days. For the same molecule, the T/C in [12] turned out to be 25%.
For `Nc1ccn([C@@H]2O[C@H](CO)[C@@H](O)[C@@H]2O)c(=O)n1` [CYTARABINE], the Active dose range in assay [13] was found to be 100 mg/kg/day; in assay [14] it was 50 mg/kg/day. Also, the IC50 is 130 nM in assay [15], 210 nM in [17] and 2300 nM in assay [18]. In assay [16], this molecule displayed a median survival time of 14 days. Moreover, the Range in [19] was found to be 15; in assay [21], 14. The molecule further yielded a Weight change in assay [20] of -6.1.
